Measured values published in ChEMBL document CHEMBL2057097, “Synthesis and biological evaluation of rebeccamycin analogues modified at the imide moiety” (Bioorg Med Chem Lett, 2012).

What was measured:
[1] = tested on: A2780; test: Cytotoxicity against human A2780 cells after 72 hrs by sulforhodamine B assay; assay type: functional, cell-based; settings: A2780, 72 h
In short: (§1)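 Cells seeded (A2780 2000, H460 1500, GLC-4 1500 per well), incubated 24 h at 37 °C, 5% CO₂. Compounds from DMSO diluted in saline, tested over 0.001 to 10 range. 24 h exposure, two PBS washes, then 72 h in drug-free medium. Viability by SRB; IC50 from survival-versus-concentration curve against untreated control.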

[2] = tested on: NCI-H460; test: Cytotoxicity against human NCI-H460 cells after 72 hrs by sulforhodamine B assay; assay type: functional, cell-based; settings: NCI-H460, 72 h; in short: as §1
[3] = Cytotoxicity against human GLC4 cells after 72 hrs by sulforhodamine B assay; assay type: functional, cell-based; settings: GLC4, 72 h; in short: as §1
[4] = tested on: A2780; test: Antitumor activity against human A2780 cells xenografted in athymic harlan mouse assessed as tumor volume inhibition at 90 mg/kg, […] Q4D for 4 weeks; assay type: functional; settings: A2780, 672 h
In short: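 Female athymic nude mice, 6–8 weeks old, five per group, implanted s.c. in right flank with A2780 cells (10 × 10⁶ cells/flank in 0.2 ml 0.9% NaCl). Treatment began at tumours approximately 50 mm³. Compound dissolved in sterile water, diluted in saline, given i.v. q4dx4 at 10 ml/kg. Calliper length/width; TV = width² × length/2. TVI versus controls at nadir of treated group; deaths recorded.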

[5] = tested on: Mus musculus; test: Toxicity in athymic Harlan mouse xenografted with human A2780 cells assessed as mortality at 90 mg/kg, iv administered Q4D for 4 weeks; assay type: organism-based; parameters: dose 90 mg/kg, route intravenous; settings: in vivo, 672 h
In short: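 Female athymic nude mice (6–8 weeks old, five per group) received 10 × 10⁶ A2780 cells s.c. in the right flank, suspended in 0.9% NaCl. Dosing began at tumours of about 50 mm³. The drug was dissolved in sterile water for injection, diluted in saline just before use, and given i.v. q4dx4 (twice weekly) at 10 ml/kg. Read-out was deaths out of total mice.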

[6] = tested on: A2780; test: Ratio of IC50 for edotecarin to compound IC50 for human A2780 cells after 72 hrs by sulforhodamine B assay; assay type: functional

## CC[C@@]1(O)C(=O)OCc2c1cc1n(c2=O)Cc2cc3ccccc3nc2-1 [CAMPTOTHECIN]
[1]
  IC50: 7 nM
[2]
  IC50: 5 nM
[3]
  IC50: 10 nM

## O=C1c2c(c3c4ccc(O)cc4n([C@@H]4O[C@H](CO)[C@@H](O)[C@H](O)[C@H]4O)c3c3[nH]c4cc(O)ccc4c23)C(=O)N1NC(CO)CO [EDOTECARIN]
[1]
  IC50: 6.5 nM
[2]
  IC50: 193 nM
[3]
  IC50: 0.8 nM
[4]
  inhibition in vivo at 90 mg/kg: 99.8%
[5]
  Activity: Non-toxic

## O=C1c2c(c3c4ccc(O)cc4n([C@@H]4O[C@H](CO)[C@@H](O)[C@H](O)[C@H]4O)c3c3[nH]c4cc(O)ccc4c23)C(=O)N1N1CCOCC1
[1]
  IC50: 54 nM
[2]
  IC50: > 1000 nM
[3]
  IC50: 90 nM

## COCC(COC)NN1C(=O)c2c(c3c4ccc(O)cc4n([C@@H]4O[C@H](CO)[C@@H](O)[C@H](O)[C@H]4O)c3c3[nH]c4cc(O)ccc4c23)C1=O
[1]
  IC50: 12.7 nM
[2]
  IC50: > 125 nM
[3]
  IC50: 3.8 nM

## O=C1c2c(c3c4ccc(O)cc4n([C@@H]4O[C@H](CO)[C@@H](O)[C@H](O)[C@H]4O)c3c3[nH]c4cc(O)ccc4c23)C(=O)N1NCC1COCO1 (some centres not stated)
[1]
  IC50: 1.7 nM
[2]
  IC50: > 1000 nM
[3]
  IC50: 0.8 nM
[6]
  Ratio IC50: 3

## O=C1c2c(c3c4ccc(O)cc4n([C@@H]4O[C@H](CO)[C@@H](O)[C@H](O)[C@H]4O)c3c3[nH]c4cc(O)ccc4c23)C(=O)N1NC1COCOC1
[1]
  IC50: 0.7 nM
[2]
  IC50: > 250 nM
[3]
  IC50: 0.7 nM
[6]
  Ratio IC50: 10
[4]
  inhibition in vivo at 90 mg/kg: 99.7%
[5]
  Activity: Non-toxic

## O=C1c2c(c3c4ccc(O)cc4n([C@@H]4O[C@H](CO)[C@@H](O)[C@H](O)[C@H]4O)c3c3[nH]c4cc(O)ccc4c23)C(=O)N1NC1C(O)CCCC1O (some centres not stated)
[1]
  IC50: 90 nM
[2]
  IC50: > 250 nM
[3]
  IC50: 101 nM
